# Data reported in ChEMBL document CHEMBL5058577, “EUbOPEN Chemogenomics Library 2 (Multiplex)” (2022).
# “And” between values parts separate entries of the source, which are not always exact repeats. Equal entries are not always repeated.
# Tested on: Fibroblast
# Experiment: Multiplex assay against human fibroblast
# Format: toxicity, cell-based
# Outline: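 Live cells were stained at seeding with Hoechst33342, BioTracker Green Microtubule Cytoskeleton Dye, MitoTracker Red and Annexin V Alexa Fluor 680, then imaged on a CQ1 microscope at 37°C and 5% CO2 after compound addition. CellPathfinder machine-learning gating split cells into Hoechst high-intensity objects or normal cells. Normal cells were split into healthy, pyknosed or fragmented nuclei, and pyknosed cells into mitotic or apoptotic. Tubulin, mitochondrial-mass and membrane-permeability phenotypes are per cents of healthy-nucleus cells.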
# [1] = 12 h, 10 µM, compound concentration 10 uM, replicate 1
# [2] = 12 h, 10 µM, compound concentration 10 uM, replicate 2
# [3] = 24 h, 10 µM, compound concentration 10 uM, replicate 1
# [4] = 24 h, 10 µM, compound concentration 10 uM, replicate 2
# [5] = 48 h, 10 µM, compound concentration 10 uM, replicate 1
# [6] = 48 h, 10 µM, compound concentration 10 uM, replicate 2
# [7] = 12 h, 1 µM, compound concentration 1 uM, replicate 1
# [8] = 12 h, 1 µM, compound concentration 1 uM, replicate 2
# [9] = 24 h, 1 µM, compound concentration 1 uM, replicate 1
# [10] = 24 h, 1 µM, compound concentration 1 uM, replicate 2
# [11] = 48 h, 1 µM, compound concentration 1 uM, replicate 1
# [12] = 48 h, 1 µM, compound concentration 1 uM, replicate 2
smiles,measurement,setting,value
CC(=O)O[C@H]1C(=O)[C@@]2(C)[C@H]([C@H](OC(=O)c3ccccc3)[C@]3(O)C[C@H](OC(=O)[C@H](O)[C@@H](NC(=O)c4ccccc4)c4ccccc4)C(C)=C1C3(C)C)[C@]1(OC(C)=O)CO[C@@H]1C[C@@H]2O [PACLITAXEL],Population Apoptotic (%),[1],65% and 41%
same,Population Fragmented Nuclei (%),[1],19% and 23%
same,Population Healthy Nuclei (%),[1],63% and 56%
same,Population Hoechst High Intensity Objects (%),[1],5% and 3%
same,Population Membrane Permeable-Phenotype (%),[1],0% and 1%
same,Population Mitochondria Different-Phenotype (%),[1],10% and 9%
same,Population Mitotic Cells (%),[1],34% and 58%
same,Population Normal (%),[1],94% and 96%
same,Population Pyknosed Nuclei (%),[1],16% and 19%
same,Population Tubulin-Different-Phenotype (%),[1],17% and 19%
same,Total Cell Count,[1],167 and 151
same,Population Apoptotic (%),[2],39% and 43%
same,Population Fragmented Nuclei (%),[2],34% and 32%
same,Population Healthy Nuclei (%),[2],39% and 32%
same,Population Hoechst High Intensity Objects (%),[2],1%
same,Population Membrane Permeable-Phenotype (%),[2],6% and 8%
same,Population Mitochondria Different-Phenotype (%),[2],13% and 19%
same,Population Mitotic Cells (%),[2],60% and 56%
same,Population Normal (%),[2],98%
same,Population Pyknosed Nuclei (%),[2],25% and 34%
same,Population Tubulin-Different-Phenotype (%),[2],44% and 52%
same,Total Cell Count,[2],111 and 142
same,Population Apoptotic (%),[3],70% and 60%
same,Population Fragmented Nuclei (%),[3],19% and 21%
same,Population Healthy Nuclei (%),[3],63% and 58%
same,Population Hoechst High Intensity Objects (%),[3],1% and 3%
same,Population Membrane Permeable-Phenotype (%),[3],0% and 1%
same,Population Mitochondria Different-Phenotype (%),[3],9% and 13%
same,Population Mitotic Cells (%),[3],29% and 40%
same,Population Normal (%),[3],98% and 96%
same,Population Pyknosed Nuclei (%),[3],16% and 20%
same,Population Tubulin-Different-Phenotype (%),[3],12% and 24%
same,Total Cell Count,[3],164 and 155
same,Population Apoptotic (%),[4],30% and 62%
same,Population Fragmented Nuclei (%),[4],36% and 27%
same,Population Healthy Nuclei (%),[4],45% and 43%
same,Population Hoechst High Intensity Objects (%),[4],2% and 4%
same,Population Membrane Permeable-Phenotype (%),[4],6% and 11%
same,Population Mitochondria Different-Phenotype (%),[4],10% and 19%
same,Population Mitotic Cells (%),[4],70% and 37%
same,Population Normal (%),[4],97%
same,Population Pyknosed Nuclei (%),[4],18% and 29%
same,Population Tubulin-Different-Phenotype (%),[4],40% and 48%
same,Total Cell Count,[4],114 and 125
same,Population Apoptotic (%),[5],76% and 84%
same,Population Fragmented Nuclei (%),[5],31% and 28%
same,Population Healthy Nuclei (%),[5],50% and 53%
same,Population Hoechst High Intensity Objects (%),[5],4%
same,Population Membrane Permeable-Phenotype (%),[5],0%
same,Population Mitochondria Different-Phenotype (%),[5],16% and 18%
same,Population Mitotic Cells (%),[5],23% and 16%
same,Population Normal (%),[5],95%
same,Population Pyknosed Nuclei (%),[5],17%
same,Population Tubulin-Different-Phenotype (%),[5],20% and 23%
same,Total Cell Count,[5],177 and 150
same,Population Apoptotic (%),[6],54% and 56%
same,Population Fragmented Nuclei (%),[6],48% and 41%
same,Population Healthy Nuclei (%),[6],42% and 47%
same,Population Hoechst High Intensity Objects (%),[6],0% and 1%
same,Population Membrane Permeable-Phenotype (%),[6],3% and 8%
same,Population Mitochondria Different-Phenotype (%),[6],9% and 14%
same,Population Mitotic Cells (%),[6],45% and 43%
same,Population Normal (%),[6],100% and 98%
same,Population Pyknosed Nuclei (%),[6],8% and 11%
same,Population Tubulin-Different-Phenotype (%),[6],40% and 54%
same,Total Cell Count,[6],129 and 146
C[C@H](NC(=O)c1c(C(F)F)nn(C)c1Oc1cccc(C(F)(F)F)c1)c1ccc(C(=O)O)cc1 [PALUPIPRANT],Population Apoptotic (%),[7],26%
same,Population Fragmented Nuclei (%),[7],29%
same,Population Healthy Nuclei (%),[7],57%
same,Population Hoechst High Intensity Objects (%),[7],5%
same,Population Membrane Permeable-Phenotype (%),[7],0%
same,Population Mitochondria Different-Phenotype (%),[7],4%
same,Population Mitotic Cells (%),[7],73%
same,Population Normal (%),[7],94%
same,Population Pyknosed Nuclei (%),[7],12%
same,Population Tubulin-Different-Phenotype (%),[7],23%
same,Total Cell Count,[7],187
same,Population Apoptotic (%),[8],24%
same,Population Fragmented Nuclei (%),[8],23%
same,Population Healthy Nuclei (%),[8],52%
same,Population Hoechst High Intensity Objects (%),[8],6%
same,Population Membrane Permeable-Phenotype (%),[8],11%
same,Population Mitochondria Different-Phenotype (%),[8],6%
same,Population Mitotic Cells (%),[8],75%
same,Population Normal (%),[8],93%
same,Population Pyknosed Nuclei (%),[8],23%
same,Population Tubulin-Different-Phenotype (%),[8],55%
same,Total Cell Count,[8],148
same,Population Apoptotic (%),[1],45%
same,Population Fragmented Nuclei (%),[1],13%
same,Population Healthy Nuclei (%),[1],70%
same,Population Hoechst High Intensity Objects (%),[1],2%
same,Population Membrane Permeable-Phenotype (%),[1],2%
same,Population Mitochondria Different-Phenotype (%),[1],6%
same,Population Mitotic Cells (%),[1],55%
same,Population Normal (%),[1],97%
same,Population Pyknosed Nuclei (%),[1],16%
same,Population Tubulin-Different-Phenotype (%),[1],45%
same,Total Cell Count,[1],126
same,Population Apoptotic (%),[2],35%
same,Population Fragmented Nuclei (%),[2],42%
same,Population Healthy Nuclei (%),[2],35%
same,Population Hoechst High Intensity Objects (%),[2],14%
same,Population Membrane Permeable-Phenotype (%),[2],13%
same,Population Mitochondria Different-Phenotype (%),[2],13%
same,Population Mitotic Cells (%),[2],64%
same,Population Normal (%),[2],85%
same,Population Pyknosed Nuclei (%),[2],22%
same,Population Tubulin-Different-Phenotype (%),[2],60%
same,Total Cell Count,[2],149
same,Population Apoptotic (%),[9],40%
same,Population Fragmented Nuclei (%),[9],32%
same,Population Healthy Nuclei (%),[9],58%
same,Population Hoechst High Intensity Objects (%),[9],5%
same,Population Membrane Permeable-Phenotype (%),[9],1%
same,Population Mitochondria Different-Phenotype (%),[9],4%
same,Population Mitotic Cells (%),[9],60%
same,Population Normal (%),[9],94%
same,Population Pyknosed Nuclei (%),[9],8%
same,Population Tubulin-Different-Phenotype (%),[9],15%
same,Total Cell Count,[9],178
same,Population Apoptotic (%),[10],42%
same,Population Fragmented Nuclei (%),[10],26%
same,Population Healthy Nuclei (%),[10],53%
same,Population Hoechst High Intensity Objects (%),[10],7%
same,Population Membrane Permeable-Phenotype (%),[10],8%
same,Population Mitochondria Different-Phenotype (%),[10],5%
same,Population Mitotic Cells (%),[10],57%
same,Population Normal (%),[10],92%
same,Population Pyknosed Nuclei (%),[10],20%
same,Population Tubulin-Different-Phenotype (%),[10],51%
same,Total Cell Count,[10],141
same,Population Apoptotic (%),[3],60%
same,Population Fragmented Nuclei (%),[3],18%
same,Population Healthy Nuclei (%),[3],62%
same,Population Hoechst High Intensity Objects (%),[3],5%
same,Population Membrane Permeable-Phenotype (%),[3],2%
same,Population Mitochondria Different-Phenotype (%),[3],7%
same,Population Mitotic Cells (%),[3],39%
same,Population Normal (%),[3],94%
same,Population Pyknosed Nuclei (%),[3],18%
same,Population Tubulin-Different-Phenotype (%),[3],35%
same,Total Cell Count,[3],131
same,Population Apoptotic (%),[4],38%
same,Population Fragmented Nuclei (%),[4],40%
same,Population Healthy Nuclei (%),[4],42%
same,Population Hoechst High Intensity Objects (%),[4],10%
same,Population Membrane Permeable-Phenotype (%),[4],13%
same,Population Mitochondria Different-Phenotype (%),[4],3%
same,Population Mitotic Cells (%),[4],61%
same,Population Normal (%),[4],89%
same,Population Pyknosed Nuclei (%),[4],17%
same,Population Tubulin-Different-Phenotype (%),[4],51%
same,Total Cell Count,[4],138
same,Population Apoptotic (%),[11],53%
same,Population Fragmented Nuclei (%),[11],34%
same,Population Healthy Nuclei (%),[11],57%
same,Population Hoechst High Intensity Objects (%),[11],11%
same,Population Membrane Permeable-Phenotype (%),[11],0%
same,Population Mitochondria Different-Phenotype (%),[11],4%
same,Population Mitotic Cells (%),[11],46%
same,Population Normal (%),[11],88%
same,Population Pyknosed Nuclei (%),[11],7%
same,Population Tubulin-Different-Phenotype (%),[11],29%
same,Total Cell Count,[11],184
same,Population Fragmented Nuclei (%),[12],30%
same,Population Healthy Nuclei (%),[12],50%
same,Population Hoechst High Intensity Objects (%),[12],3%
same,Population Membrane Permeable-Phenotype (%),[12],4%
same,Population Normal (%),[12],96%
same,Population Pyknosed Nuclei (%),[12],19%
same,Population Tubulin-Different-Phenotype (%),[12],53%
same,Total Cell Count,[12],147
same,Population Apoptotic (%),[5],73%
same,Population Fragmented Nuclei (%),[5],20%
same,Population Healthy Nuclei (%),[5],60%
same,Population Hoechst High Intensity Objects (%),[5],4%
same,Population Membrane Permeable-Phenotype (%),[5],1%
same,Population Mitochondria Different-Phenotype (%),[5],8%
same,Population Mitotic Cells (%),[5],26%
same,Population Normal (%),[5],95%
same,Population Pyknosed Nuclei (%),[5],18%
same,Population Tubulin-Different-Phenotype (%),[5],46%
same,Total Cell Count,[5],130
same,Population Apoptotic (%),[6],60%
same,Population Fragmented Nuclei (%),[6],45%
same,Population Healthy Nuclei (%),[6],45%
same,Population Hoechst High Intensity Objects (%),[6],13%
same,Population Membrane Permeable-Phenotype (%),[6],10%
same,Population Mitochondria Different-Phenotype (%),[6],6%
same,Population Mitotic Cells (%),[6],40%
same,Population Normal (%),[6],86%
same,Population Pyknosed Nuclei (%),[6],9%
same,Population Tubulin-Different-Phenotype (%),[6],50%
same,Total Cell Count,[6],122
